# Experiments:
# [1] = test system: B16F10 mouse melanoma cells; experiment: Melanin content assay in B16F10 cells; type: cell-based; settings: αMSH (10 nM) induced B16F10 melanoma cells (Fig. 6A)
# How it was run: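 B16F10 cells grown in DMEM with 10% FBS and 1% penicillin/streptomycin at 37℃, 5% CO2, under αMSH (10 nM) stimulation. Seeded in 12-well plates for 24 h, refed and held 48 h in triplicate cultures, then trypsinised. Washed twice in PBS, lysed in 1 N NaOH/10% DMSO at 80℃ for 1 h; absorbance 405 nm versus untreated cells. Mean±SD; unpaired t-test.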
# [2] = test system: Melan-a mouse melanocytes; experiment: Melanin content assay in Melan-a cells; type: cell-based; settings: αMSH (10 nM) induced Melan-a cells (Fig. 6B)
# How it was run: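 Immortal non-tumorigenic mouse melanocytes kept in RPMI 1640 with 10% FBS, 1% penicillin/streptomycin and 200 nM TPA at 37℃, 10% CO2, subcultured every 4th day. Melanin content measured under αMSH (10 nM) stimulation and expressed as % of untreated control alongside MTT viability. Mean±SD; unpaired t-test.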
# [3] = test system: Mushroom tyrosinase (EC 1.14.18.1); experiment: In vitro mushroom tyrosinase assay; type: biochemical
# How it was run: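 Mushroom tyrosinase (EC 1.14.18.1), enzyme stock 1,100 units/ml (0.516 mg/ml) in 0.1 M phosphate buffer, mixed with phosphate buffer, test compound or reference inhibitor, and 5 mM L-dopa solution. Incubated 10 min at 37℃; dopachrome read at 475 nm. % inhibition = (ΔAcontrol−ΔAsample)/ΔAcontrol×100; IC50 = concentration giving 50% inhibition. Triplicate wells; experiments run at least three times; mean±SD, unpaired t-test.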
"dose dependence of mushroom tyrosinase inhibition ([3]; 5, 10, 20, 40, and 80 µM (Fig. 4, 5))","maximum inhibitory effect of tyrosinase activity ([3]; in vitro tyrosinase screening, as restated in the discussion)",Molecule,effect on melanin content (in words) [1],effect on melanin content (in words) [2]
,,"OC[C@H]1O[C@@H](Oc2ccc(O)cc2)[C@H](O)[C@@H](O)[C@@H]1O [Arbutin, hydroquinone-beta-D-glucopyranoside]",inhibited melanin content,inhibited melanin content
dose-dependent inhibition,84%,KA-CDPGYIGSR [KA-CR9],,

# Reference: article PMC5064183 (Annals of Dermatology, 2016)
